Test results reported in PubChem BioAssay.
Active and inactive are the calls of the source.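 The calls were made as follows, unless noted: active = viability loss from added drug above about 55%, and viability with drug at most 40%, in both replicates (limit read from the data, passing the limit was not always enough); inconclusive = both conditions met in only one replicate; inactive = neither replicate meets both conditions.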

Assays:
[1] = reducers of endogenous Her2 protein level, primary screen, SKBR3 breast tumor cells, AlphaScreen, ATP viability (AID 461;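 active = Her2 level under about 52% in both replicate screens, with viability over 70% of control, limit read from the data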;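 as to Her2 level: lower value means less Her2 protein in the cells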;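 as to viability: percent of carrier control wells set as 100% viability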); conditions: 18-24 h, measured here: SKBR3 viability, ATP luminescence, at 10 µM
[2] = biological target: Receptor tyrosine-protein kinase erbB-2 (Homo sapiens) (UniProt P04626); experiment: as above; conditions: 18-24 h, at 10 µM, stronger effect = lower value
[3] = SK-BR-3 cell growth inhibitors, pilot screen, 24 h, human (AID 572;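 active = viability at or below 10% of carrier control in both of two separate runs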;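 also: compound exposure lasted between 18 and 24 h rather than exactly 24 h; 100% = carrier-treated control wells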); conditions: SK-BR-3 viability, CellTiter-Glo luminescence, at 10 µM, stronger effect = lower value
[4] = HUVEC growth inhibition – cell-based, human, primary screen (AID 575;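 active = viability at or below 30% in both replicate assays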;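 also: 100% = median of untreated cell wells with 0.1% DMSO on each plate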); conditions: HUVEC proliferation, CellTiter-Glo luminescence, 72 h; at 10 µM; stronger effect = lower value
In short: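 Material: primary human umbilical vein endothelial cells / Schedule: 72 h exposure, 37 °C, 5% CO2, 30 min RT equilibration / Signal: ATP-based CellTiter-Glo luminescent read / Read-out basis: percent of median DMSO-control luminescence / Control set: 32 DMSO-only cell-control wells (high), 32 MePR drug-control wells (low) per plate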

[5] = growth inhibitors of H69AR lung tumor, primary screen, human, duplicate replicates (AID 580;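 active = viability at or under a set limit in both replicates, limit being median viability minus 3 SD, cut at about 48% in these data, passing the limit was not always enough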;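 also: 100% = mean luminescence of untreated wells and 0% = no signal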); conditions: H69AR lung tumor cells viability, ATP luminescence, 72 h; at 10 µM; stronger effect = lower value
[6] = reversal of MRP1-mediated doxorubicin resistance, pilot screen, H69AR cells, doxorubicin co-treatment (AID 601); conditions: CellTiter-Glo, 72 h, at 10 µM; for differential viability (reversal): stronger effect = higher value
[7] = 384-well plate pilot, post-Golgi transport modulator project, inhibition of yeast transport mutant growth (AID 636; in the data active = inhibition above about 31%); conditions: absorbance 615 nm, about 18 h, stronger effect = higher value
[8] = growth suppression of yeast trafficking mutant, preliminary HTS, modulators of trafficking downstream of Golgi apparatus project, 1536-format plate, OD 615 nm (AID 637; in the data active = inhibition above about 30%); conditions: yeast transport mutant growth, absorbance 615 nm, 18 h; stronger effect = higher value
[9] = H69AR cells + 2 uM doxorubicin, measured here: viability with 2 uM doxorubicin, stronger effect = lower value
[10] = H69AR cells, compound alone cytotoxicity

Receptor tyrosine-protein kinase erbB-2 (Homo sapiens), sequence (P04626 whole entry, looked up): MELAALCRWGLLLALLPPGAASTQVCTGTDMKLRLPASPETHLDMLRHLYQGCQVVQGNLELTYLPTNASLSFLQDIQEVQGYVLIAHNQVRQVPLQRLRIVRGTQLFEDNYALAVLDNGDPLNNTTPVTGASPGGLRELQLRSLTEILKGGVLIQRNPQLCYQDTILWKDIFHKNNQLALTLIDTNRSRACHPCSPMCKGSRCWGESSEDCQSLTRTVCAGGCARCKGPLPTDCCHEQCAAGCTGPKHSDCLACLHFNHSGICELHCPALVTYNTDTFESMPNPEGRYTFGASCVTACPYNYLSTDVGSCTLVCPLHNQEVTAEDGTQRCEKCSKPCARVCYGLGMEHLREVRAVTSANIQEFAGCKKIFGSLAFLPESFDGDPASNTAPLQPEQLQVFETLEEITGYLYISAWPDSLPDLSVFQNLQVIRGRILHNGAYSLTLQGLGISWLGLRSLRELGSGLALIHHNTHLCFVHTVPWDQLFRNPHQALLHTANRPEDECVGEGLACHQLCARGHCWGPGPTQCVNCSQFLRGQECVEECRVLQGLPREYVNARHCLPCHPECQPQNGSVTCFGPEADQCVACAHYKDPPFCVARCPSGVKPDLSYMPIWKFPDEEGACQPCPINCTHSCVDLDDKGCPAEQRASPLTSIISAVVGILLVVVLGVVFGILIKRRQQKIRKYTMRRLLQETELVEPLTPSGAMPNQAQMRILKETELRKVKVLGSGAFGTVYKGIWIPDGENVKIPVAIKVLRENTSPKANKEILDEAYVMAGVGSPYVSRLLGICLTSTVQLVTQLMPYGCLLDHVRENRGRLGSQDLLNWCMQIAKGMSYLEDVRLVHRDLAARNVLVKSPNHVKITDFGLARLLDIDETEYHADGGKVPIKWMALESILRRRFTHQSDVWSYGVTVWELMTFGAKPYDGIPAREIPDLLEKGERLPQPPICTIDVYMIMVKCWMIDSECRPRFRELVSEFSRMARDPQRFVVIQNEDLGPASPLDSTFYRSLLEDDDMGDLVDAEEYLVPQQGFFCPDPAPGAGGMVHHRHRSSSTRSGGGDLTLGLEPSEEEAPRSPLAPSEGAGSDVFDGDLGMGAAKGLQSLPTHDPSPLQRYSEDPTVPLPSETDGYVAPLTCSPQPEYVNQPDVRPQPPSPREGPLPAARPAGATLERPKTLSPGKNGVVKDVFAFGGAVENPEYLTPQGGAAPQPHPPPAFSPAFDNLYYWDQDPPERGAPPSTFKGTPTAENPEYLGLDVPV

| Compound | viability [1] | Her2 level [2] | viability [3] | viability [4] | viability [5] | differential viability (reversal) ([6]; H69AR cells + 2 uM doxorubicin) | viability [6, 9] | viability [6, 10] | inhibition [7] | inhibition [8] |
| --- | --- | --- | --- | --- | --- | --- | --- | --- | --- | --- |
| COc1ccc(-c2nc(SC)n(S(=O)(=O)c3ccccc3)n2)cc1 | 80% | 114% (inactive) | 80% (inactive) | 86.1% (inactive) | 98.1% (inactive) | 17.5% (inactive) | 80.6% | 98.1% | 1.73% (inactive) | -10.8% (inactive) |
| CC(C)(C)NC(=O)COC(=O)c1snc(C(=O)NC2CCCCC2)c1N | 86% | 75% (inactive) | 86% (inactive) | 51.9% (inactive) | 101% (inactive) | 12.7% (inactive) | 88.1% | 101% | -0.95% (inactive) | 1.59% (inactive) |
| COCCNC(=O)c1ccc(CS(=O)(=O)c2ccc(OC)cc2)o1 | 97% | 121% (inactive) | 97% (inactive) | 87% (inactive) | 109% (inactive) | 15.8% (inactive) | 93.5% | 109% | -1.03% (inactive) | 2.67% (inactive) |
| COc1ccc(CCNc2oc(-c3ccccc3OC)nc2C#N)cc1 | 88% | 106% (inactive) | 88% (inactive) | 86.4% (inactive) | 95.2% (inactive) | 0.34% (inactive) | 94.8% | 95.2% | -1.43% (inactive) | -11% (inactive) |
| CC1(C)Cc2noc(N)c2C(C)(C)N1OC(=O)c1cccs1 | 103% | 95.5% (inactive) | 103% (inactive) | 99.1% (inactive) | 102% (inactive) | 8.28% (inactive) | 94.2% | 102% | -4.08% (inactive) | -5.08% (inactive) |
| O=C(C1CCCO1)N1CCc2ccccc21 (stereo not given) | 85% | 92.5% (inactive) | 85% (inactive) | 94% (inactive) | 92.4% (inactive) | -5.42% (inactive) | 97.8% | 92.4% | -4.8% (inactive) | -0.32% (inactive) |
| Cc1cc(C)cc(-n2ccnc2SCC(=O)Nc2ccc3c(c2)OCCO3)c1 | 119% | 93.5% (inactive) | 119% (inactive) | 90.7% (inactive) | 99.3% (inactive) | 8.09% (inactive) | 91.2% | 99.3% | -6.05% (inactive) | -0.91% (inactive) |
| CCOC(=O)C(NC(=O)CC)(Nc1ccc(S(=O)(=O)Nc2onc(C)c2C)cc1)C(F)(F)F (stereo not given) | 116% | 97.5% (inactive) | 116% (inactive) | 102% (inactive) | 106% (inactive) | 8.86% (inactive) | 97% | 106% | -3.77% (inactive) | -0.48% (inactive) |
| CCOc1cc2oc(=O)c3c(c2cc1Cl)CCC3 | 106% | 96% (inactive) | 106% (inactive) | 102% (inactive) | 85.6% (inactive) | 8.13% (inactive) | 77.5% | 85.6% | -3.84% (inactive) | 2.38% (inactive) |
| CC1CN(CC(O)COc2ccc(C(C)C)cc2)CC(C)O1 (stereo not given) | 93% | 94.5% (inactive) | 93% (inactive) | 94.9% (inactive) | 76.2% (inactive) | 3.78% (inactive) | 72.4% | 76.2% | 18.6% (inactive) | 6% (inactive) |
| CC(=O)CCc1ccc(OCCCCn2cncn2)cc1 | 113% | 105% (inactive) | 113% (inactive) | 98.2% (inactive) | 92.9% (inactive) | 3.28% (inactive) | 89.6% | 92.9% | -4.94% (inactive) | 1.59% (inactive) |
| Nc1c(C(=O)NCc2ccco2)nnn1Cc1ccccc1 | 85.5% | 102% (inactive) | 85.5% (inactive) | 92.1% (inactive) | 96% (inactive) | 0.935% (inactive) | 95.1% | 96% | -6.32% (inactive) | 3.33% (inactive) |
| O=C(NCc1ccccc1)N[C@@H](Cc1ccccc1)C(=O)O | 96% | 95% (inactive) | 96% (inactive) | 106% (inactive) | 92.6% (inactive) | 3.32% (inactive) | 89.2% | 92.6% | -2.86% (inactive) | 3.5% (inactive) |
| Cc1ccc(S(=O)(=O)N2CCN(C(=O)CN3CCOCC3)C2C(C)C)cc1 (stereo not given) | 99.5% | 102% (inactive) | 99.5% (inactive) | 102% (inactive) | 104% (inactive) | 9.15% (inactive) | 94.5% | 104% | -2.86% (inactive) | -2.54% (inactive) |
